HSF1 activator – HSF-1 activators, primary screen, NIH3T3-HGL cells, MG132 stress, luminescence, single point | NIH3T3-HGL HSF-1 luciferase reporter, 8 h; 100% = twice DMSO control signal | activation, % at 9 µM | actives 1.7% (n = 300,000) | AID 504408, 2011;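 active means mean replicate activation of at least 50% with a set share of replicates each reaching 50%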
Hsp70 activator – Hsp70 transcriptional activators, primary screen, cell-based, HeLa, Hsp70 promoter luciferase, luminescence, 10 µM; AID 1203, 2008; actives 0.04% (n = 200,000); activation, % at 10 µM; HeLa Hsp70 promoter luciferase reporter; scaled: vehicle 0, proteasome-inhibitor control 100%;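 active means activation above the mean across all tested compounds plus 3 SD, cutoff set per campaign, cut at about 5.5% in these data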
HSF1 inh – HSF1 inhibitors in luciferase reporter cells, primary screen, cell-based, NIH3T3, luminescence; activity change, negative = inhibition, % at 7.5 µM (by protocol); actives 0.77% (n = 300,000); NIH3T3-HGL HSE-luciferase, MG132-induced, luminescence 8 h; active compounds read low;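 active means more than half of replicate wells show activity change below -50%, luminescence cut by over half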;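 further: luciferase reports HSF-1 transcriptional activity via heat shock element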
HSP90 refold inh – HSP90 inhibitors, primary screen, cell lysate, luminescence | Rabbit reticulocyte lysate, luciferase refolding luminescence, 3 h | inhibition, % at 5.6 µM | actives 0.91% (n = 290,000) | AID 1789, 2009;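 active means inhibition above the screen-wide mean plus 3 SD, computed separately per campaign, cut at about 16% in these data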;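 further: inhibitors lower the luminescence because luciferase stays unfolded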
HKDC1 inh – HKDC1 hexokinase inhibitors, primary screen, biochemical, fluorescence, uHTS. recombinant HKDC1, G6PDH/diaphorase resazurin coupled fluorescence. Q2TB90. actives 0.16% (n = 340,000). inhibition, % at 20 µM;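 active means inhibition above about 35% when tested at 20 µM, limit read from the data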
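Assay system – recombinant HKDC1 (HK5) hexokinase enzyme, produced in-house · Input – HKDC1 at 5 µg/mL · Reagent – glucose plus 1 mM ATP as hexokinase substrates · Timing – 90 min reaction incubation at room temperature, dark · Measured by – G6PDH/diaphorase-coupled fluorescence, 1 mM NADP, 100 µM resazurin, 525/613 nm · Benchmarks – DMSO-enzyme wells negative, buffer-substituted wells positive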
TbHK1 inh – Trypanosoma brucei hexokinase 1 inhibitors, primary screen, biochemical, G6PDH-coupled NADH absorbance, MLSCN library; hexokinase 1 [Trypanosoma brucei]; actives 0.11% (n = 220,000); inhibition, % at 10 µM; recombinant TbHK1, G6PDH-coupled NADH A340;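 active means inhibition of 50% or more in the single-dose primary screen; inactive means inhibition below 50%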
A number is an active result; - = inactive; . = not tested or not shown. Only some compounds are listed: those with a hit (about 3.1% of all), similar ones and a draw of the others.

SMILES	HSF1 activator	Hsp70 activator	HSF1 inh	HSP90 refold inh	HKDC1 inh	TbHK1 inh
O=S1(=O)Nc2c(ccc3cccnc23)-c2ccccc21	158	-	-	-	-	-
CCOc1ccc(N(CC(=O)N2CCOCC2)S(=O)(=O)c2ccc(F)cc2)cc1	-	.	-	-	-	.
COc1ccc(NC(=O)N(C)C[C@H]2Oc3ccc(NC(=O)NC4CCCCC4)cc3C(=O)N([C@H](C)CO)C[C@@H]2C)cc1	.	.	.	.	-	.
C[C@]12C=CC(=O)C=C1CC[C@H]1[C@@H]3C[C@@H](O)[C@](O)(C(=O)CO)[C@@]3(C)C[C@H](O)[C@@]12F	-	-	-	-	-	-
O=C(NCCC1=CCCCC1)c1ccc(Cl)cc1	59.0	-	-	-	.	-
O=c1[nH]nc(Br)c(=O)n1C(c1ccccc1)c1ccccc1	.	.	.	.	-	.
CCOC(=O)c1ccc(NC(=O)CC2COc3ccccc3O2)cc1 (configuration not stated)	-	-	-81	-	-	-
Cc1cc(O)c(C2=Nc3ccccc3SC(c3ccc(Cl)cc3)C2)c(=O)o1 (configuration not stated)	-	-	-54	-	-	-
Cc1ccc(O)c(N=Nc2nccs2)c1	.	.	.	.	-	.
Cc1ccccc1N(C(=O)c1csnn1)C(C(=O)NC(C)(C)C)c1ccncc1 (configuration not stated)	93	-	-	-	-	-
Nc1c(-c2ccccc2)c(CSc2nc3ccccc3[nH]2)nn1-c1ccc(Cl)cc1	-	-	-	-	-	-
C(=N\Nc1ccccn1)/c1c[nH]c2ccccc12	251	.	-	-	-	-
COc1ccc(-c2cc(CCCC(=O)NCCc3ccc(OC)cc3OC)no2)cc1	62	-	-	-	-	-
CCC(O)C1CCN(C(=O)c2ccc(OC3CCN(Cc4ccccn4)CC3)cc2)CC1 (configuration not stated)	-	.	-	-	-	.
C=CCn1c(-c2cccc3ccccc23)n[nH]c1=S	-	-	-73	-	-	-
COc1ccc(C(=O)N2CCN(S(=O)(=O)c3ccc(Br)cc3)CC2)cc1	.	.	.	.	-	.
CCCN(CCC)S(=O)(=O)c1cc2c3c(c1)CCN3C(=O)CC2	-	.	-	-	-	.
CCOC(=O)C1=NN(C(=O)c2ccc(OC)cc2)C(O)(c2ccc(Cl)cc2)C1 (configuration not stated)	80	-	-	-	-	-
Cc1cc(C)nc(NC(=O)Nc2ccc(F)cc2F)n1	-	.	-	-	-	.
Cc1[nH]c2ccccc2c1C(=O)CSc1ccc(Cl)cc1	54	-	-	-	-	-
Cc1ccc(C)c(S(=O)(=O)N2CCN(CC(=O)Nc3cc(C)on3)CC2)c1	71	-	-	-	-	-
CC1CCCC(NC(=O)CN(C)CC(=O)Nc2cccc(F)c2)C1C (configuration not stated)	.	.	.	.	-	.
CCN1/C(=C/C=C/c2oc3ccc(-c4ccccc4)cc3[n+]2CC)Oc2ccc(-c3ccccc3)cc21	103	-	-	-	-	101
COc1ccc(CCNC(=O)CSc2nc3scc(-c4ccccc4)c3c(=O)[nH]2)cc1	.	.	.	.	-	.
S=C1SCN(Cc2cccnc2)CN1Cc1cccnc1	-	.	-86	-	-	-
SMILES	HSF1 activator	Hsp70 activator	HSF1 inh	HSP90 refold inh	HKDC1 inh	TbHK1 inh
O=C(CCC(=O)c1cccs1)OCC(=O)c1ccc(F)cc1	.	.	.	.	-	.
Cc1cccc(OC(C)C(=O)Nc2ccc3c(c2)OCCO3)c1 (configuration not stated)	.	.	.	.	-	.
COc1ccc(C(=O)Nc2ccccc2)cc1NC(=O)c1ccc([N+](=O)[O-])cc1	-	.	-	-	-	.
CCN(CC)CCNCc1cc(Cl)ccc1OCc1ccccc1F	-	-	-61	-	-	-
Cc1ccc(S(=O)(=O)NCC(C)n2cncn2)cc1 (configuration not stated)	-	.	-	-	-	.
CCc1cccc(NC(=O)c2cccc(S(=O)(=O)N3CCN(C)CC3)c2)c1	78.3	.	-	-	-	.
Cc1ccc([C@H]2C(C(=O)O)=CC[C@@H](c3ccc(C)cc3)N2S(=O)(=O)c2ccccc2C)cc1	.	.	.	.	-	.
Clc1ccc2nc(CSc3nnc4ccccn34)cn2c1	68	-	-	-	-	-
Clc1c(-c2ccccc2)nnn1-c1ccccc1	75	-	-	-	-	-
CC(C)(C)c1cc(C(=O)N/N=C/c2ccc(-c3ccccc3[N+](=O)[O-])o2)n[nH]1	-	.	-	-	-	.
NC(=O)Cn1cc(/C=N/NC(=O)c2ccc(Cn3cc(Cl)cn3)o2)c(-c2ccccc2)n1	.	.	.	-	-	.
CCOC(=O)/C(C#N)=C/c1c(N2CCN(c3ccccc3)CC2)nc2ccccn2c1=O	93	.	-	-	-	.
CC1CC2C3CCC4=CC(=O)C=CC4(C)C3(F)C(O)CC2(C)C1(O)C(=O)CO (configuration not stated)	-	.	-54.1	-	-	-
O=C(COC(=O)c1ccccc1NC(=O)c1ccccc1)c1cccc([N+](=O)[O-])c1	-	-	-	-	-	-
CCN1CCN(C(=O)c2ccc3c(Cl)c4c(nc3c2)CCCC4)CC1	114	.	-	-	-	.
CCN(CC)C(=O)c1cc(-c2ccc(Br)cc2)on1	58	-	-	-	-	-
COC(=O)c1sccc1N/N=C/c1cccc(Oc2ccccc2)c1	-	-	-	17	-	-
NC(=O)c1c(NC(=O)c2ccc([N+](=O)[O-])o2)sc2c1CCCC2	116	.	-	-	-	.
CN1C(=O)NC(c2cccc([N+](=O)[O-])c2)C2=C1CCCC2=O (configuration not stated)	-	.	-	-	-	.
Oc1ccccc1OCc1nc2ccccc2s1	74.5	-	-	-	-	-
COc1ccc(-c2nc3c(s2)CN(S(C)(=O)=O)CC3)cc1OC	-	.	-	-	-	.
CCOC(=O)/C=C/C(=O)Nc1ccc(S(=O)(=O)N(C)c2ccccc2)cc1	67	-	-	-	-	-
CN(C(=O)/C=C/c1ccc(F)cc1)C1CCCCC1	61	.	-	.	-	.
CCOC(=O)C1=NN(C(=O)c2ccccc2)C(O)(c2ccc(C)cc2)C1 (configuration not stated)	318	-	-	-	-	-
CCc1ccc(C2=NN(S(C)(=O)=O)C(c3cccs3)C2)cc1 (configuration not stated)	70	-	-	-	-	-
COc1ccc(NC(=O)c2cc(C)n(Cc3cccs3)c2C)cc1	67.6	.	-	-	-	-

Compound activity from PubChem.
